ChEMBL document CHEMBL1828561, “Identification of a potent and selective free fatty acid receptor 1 (FFA1/GPR40) agonist with favorable physicochemical and in vitro ADME properties” (J Med Chem, 2011)
Values after ≈ are worked out from the molar mass of the structure shown. Active and inactive are the calls of the source. No cut-off for these calls is given here.

Experiments:
1321-N1 [1] = assay: Selectivity for human FFA1 receptor expressed in human 1321N1 cells over 5HT2A receptor; type: cell-based
1321-N1 [2] = assay: Selectivity for human FFA1 receptor expressed in human 1321N1 cells over 5HT2B receptor; type: cell-based
1321-N1 [3] = assay: Selectivity for human FFA1 receptor expressed in human 1321N1 cells over V1a receptor; type: cell-based
1321-N1 [4] = assay: Selectivity for human FFA1 receptor expressed in human 1321N1 cells over Ca2+ channel; type: cell-based
1321-N1 [5] = assay: Selectivity for human FFA1 receptor expressed in human 1321N1 cells over Na+ channel; type: cell-based
1321-N1 [6] = assay: Selectivity for human FFA1 receptor expressed in human 1321N1 cells over Cl- channel; type: cell-based
1321-N1 [7] = assay: Selectivity for human FFA1 receptor expressed in human 1321N1 cells over norepinephrine transporter; type: cell-based
1321-N1 [8] = assay: Selectivity for human FFA1 receptor expressed in human 1321N1 cells over 5HT transporter; type: cell-based
[9] = Aqueous solubility of the compound in PBS at pH 7.4; type: physicochemical
In short: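 Solubility measured in PBS at pH 7.4.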

[10] = Octanol-phosphate buffer partition coefficient, log D of the compound at pH 7.4 by HPLC analysis; type: physicochemical
[11] = Plasma protein binding in human; type: ADME, cell-free; conditions: read-out: PPB (converted)
CYP1A2 = biological target: T1, CYP1A2 (Homo sapiens, UniProt P05177); assay: Inhibition of CYP1A2 at 10 uM; type: ADME
T1 sequence (P05177 whole entry): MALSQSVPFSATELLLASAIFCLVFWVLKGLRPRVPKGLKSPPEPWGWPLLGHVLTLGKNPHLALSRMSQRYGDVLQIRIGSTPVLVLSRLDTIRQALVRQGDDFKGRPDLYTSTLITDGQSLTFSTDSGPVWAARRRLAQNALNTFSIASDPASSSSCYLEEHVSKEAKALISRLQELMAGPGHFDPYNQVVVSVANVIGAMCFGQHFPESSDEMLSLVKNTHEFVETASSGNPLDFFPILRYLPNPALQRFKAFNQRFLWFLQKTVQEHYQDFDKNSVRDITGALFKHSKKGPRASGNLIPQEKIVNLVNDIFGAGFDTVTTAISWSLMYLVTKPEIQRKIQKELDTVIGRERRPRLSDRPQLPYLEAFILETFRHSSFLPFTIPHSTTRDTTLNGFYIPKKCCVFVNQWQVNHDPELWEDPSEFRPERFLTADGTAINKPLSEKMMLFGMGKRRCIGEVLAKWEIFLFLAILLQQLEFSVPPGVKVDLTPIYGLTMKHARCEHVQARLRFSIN

CYP2C19 = CYP2C19 (Homo sapiens, UniProt P33261); assay: Inhibition of CYP2C19 at 10 uM; type: ADME
CYP2D6 = CYP2D6 (Homo sapiens, UniProt P10635); assay: Inhibition of CYP2D6 at 10 uM; type: ADME
CYP3A4 = CYP3A4 (Homo sapiens, UniProt P08684); assay: Inhibition of CYP3A4 at 10 uM; type: ADME
[12] = Apparent permeability across methotrexate treated human HT-29 cells; type: ADME, cell-based
In short: (§1)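 HT29-MTX mucus-producing cells, passage 32, grown 23 days (TEER > 750 Ω cm²). Compound at 100 μM (10 mM DMSO stock diluted 1:100 in buffer). […] Non-permeated drug measured for recovery. Monolayer integrity checked by 20 μM carboxyfluorescein after 1 h and TEER.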

[13] = Permeability across methotrexate treated human HT-29 cells assessed as compound recovery; type: ADME, cell-based; conditions: read-out: Activity; in short: as §1
[14] = biological target: Free fatty acid receptor 1 (Homo sapiens, UniProt O14842); assay: Agonist activity at human FFA1 receptor expressed in human HEK293 assessed as movement of cellular constitiuent by DMR assay; type: functional, cell-based
In short: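 FFA1-HEK cells (doxycycline-inducible FLAG-hFFA1, HEK293), 15 000/well on fibronectin-coated 384-well Epic plates, 20–24 h culture. Washed in HBSS/20 mM HEPES, equilibrated 1 h at 28 °C, baseline read, compound added.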

[15] = biological target: Free fatty acid receptor 1 (Rattus norvegicus) (UniProt Q8K3T4); assay: Agonist activity at FFA1 receptor in rat INS-1E cells assessed as movement of cellular constitiuent at 0.3 uM by DMR assay in the presence of trans-1-oxo-3-(4-phenoxyphenyl)-2-propyl-1,2,3,4-tetrahydroisoquinoline-4-carboxylic acid; type: functional, cell-based
In short: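 Label-free DMR on an Epic optical biosensor. Rat INS-1E cells, 30 000/well on fibronectin-coated 384-well sensor plates, cultured 20–24 h to confluence. Washed in HBSS/20 mM HEPES and equilibrated 1 h at 28 °C. Baseline read, compound added, wavelength shift (pm) monitored ≥5000 s. Antagonist line: 0.3 μM agonist with the FFA1 antagonist over a concentration range, pIC50 derived, n = 4.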

1321-N1 [16] = assay: Selectivity for human FFA1 receptor expressed in human 1321N1 cells over PPARgamma receptor; type: cell-based
1321-N1 [17] = assay: Selectivity for human FFA1 receptor expressed in human 1321N1 cells over A1 receptor; type: cell-based
1321-N1 [18] = assay: Selectivity for human FFA1 receptor expressed in human 1321N1 cells over alpha2 receptor; type: cell-based
1321-N1 [19] = assay: Selectivity for human FFA1 receptor expressed in human 1321N1 cells over beta1 receptor; type: cell-based
1321-N1 [20] = assay: Selectivity for human FFA1 receptor expressed in human 1321N1 cells over beta2 receptor; type: cell-based
1321-N1 [21] = assay: Selectivity for human FFA1 receptor expressed in human 1321N1 cells over AT1 receptor; type: cell-based
1321-N1 [22] = assay: Selectivity for human FFA1 receptor expressed in human 1321N1 cells over CCK1 receptor; type: cell-based
1321-N1 [23] = assay: Selectivity for human FFA1 receptor expressed in human 1321N1 cells over D1 receptor; type: cell-based
1321-N1 [24] = assay: Selectivity for human FFA1 receptor expressed in human 1321N1 cells over […]; type: cell-based
1321-N1 [25] = assay: Selectivity for human FFA1 receptor expressed in human 1321N1 cells over ETA receptor; type: cell-based
1321-N1 [26] = assay: Selectivity for human FFA1 receptor expressed in human 1321N1 cells over H1 receptor; type: cell-based
1321-N1 [27] = assay: Selectivity for human FFA1 receptor expressed in human 1321N1 cells over H2 receptor; type: cell-based
1321-N1 [28] = assay: Selectivity for human FFA1 receptor expressed in human 1321N1 cells over M2 receptor; type: cell-based
1321-N1 [29] = assay: Selectivity for human FFA1 receptor expressed in human 1321N1 cells over M3 receptor; type: cell-based
1321-N1 [30] = assay: Selectivity for human FFA1 receptor expressed in human 1321N1 cells over NK2 receptor; type: cell-based
1321-N1 [31] = assay: Selectivity for human FFA1 receptor expressed in human 1321N1 cells over Delta2 receptor; type: cell-based
1321-N1 [32] = assay: Selectivity for human FFA1 receptor expressed in human 1321N1 cells over kappa receptor; type: cell-based
1321-N1 [33] = assay: Selectivity for human FFA1 receptor expressed in human 1321N1 cells over Mu receptor; type: cell-based
1321-N1 [34] = assay: Selectivity for human FFA1 receptor expressed in human 1321N1 cells over NOP receptor; type: cell-based
1321-N1 [35] = assay: Selectivity for human FFA1 receptor expressed in human 1321N1 cells over TP receptor; type: cell-based
1321-N1 [36] = assay: Selectivity for human FFA1 receptor expressed in human 1321N1 cells over 5HT1A receptor; type: cell-based
1321-N1 [37] = assay: Selectivity for human FFA1 receptor expressed in human 1321N1 cells over 5HT1B receptor; type: cell-based

CYP3A4, sequence (P08684 whole entry): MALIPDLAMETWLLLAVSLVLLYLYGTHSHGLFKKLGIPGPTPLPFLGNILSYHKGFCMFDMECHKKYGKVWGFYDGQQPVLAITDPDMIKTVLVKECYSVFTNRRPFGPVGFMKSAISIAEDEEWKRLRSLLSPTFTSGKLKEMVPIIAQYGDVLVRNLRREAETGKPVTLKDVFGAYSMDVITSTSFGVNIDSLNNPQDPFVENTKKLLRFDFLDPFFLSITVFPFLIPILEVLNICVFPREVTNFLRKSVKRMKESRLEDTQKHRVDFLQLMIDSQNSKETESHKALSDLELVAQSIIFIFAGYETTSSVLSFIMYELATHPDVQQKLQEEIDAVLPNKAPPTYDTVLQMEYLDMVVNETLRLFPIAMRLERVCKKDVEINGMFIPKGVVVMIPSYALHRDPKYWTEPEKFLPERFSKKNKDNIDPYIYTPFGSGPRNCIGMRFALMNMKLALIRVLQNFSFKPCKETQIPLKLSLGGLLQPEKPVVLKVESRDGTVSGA
Free fatty acid receptor 1 (Rattus norvegicus), sequence (Q8K3T4 whole entry): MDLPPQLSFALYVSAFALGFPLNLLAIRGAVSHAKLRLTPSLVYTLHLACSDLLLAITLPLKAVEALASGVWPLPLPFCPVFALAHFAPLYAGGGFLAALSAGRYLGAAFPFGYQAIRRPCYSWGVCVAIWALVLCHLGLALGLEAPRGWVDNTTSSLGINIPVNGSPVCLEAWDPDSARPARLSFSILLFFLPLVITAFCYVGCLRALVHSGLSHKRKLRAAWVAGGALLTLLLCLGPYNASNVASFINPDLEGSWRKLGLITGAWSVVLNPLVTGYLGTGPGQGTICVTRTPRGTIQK
CYP2D6, sequence (P10635 whole entry): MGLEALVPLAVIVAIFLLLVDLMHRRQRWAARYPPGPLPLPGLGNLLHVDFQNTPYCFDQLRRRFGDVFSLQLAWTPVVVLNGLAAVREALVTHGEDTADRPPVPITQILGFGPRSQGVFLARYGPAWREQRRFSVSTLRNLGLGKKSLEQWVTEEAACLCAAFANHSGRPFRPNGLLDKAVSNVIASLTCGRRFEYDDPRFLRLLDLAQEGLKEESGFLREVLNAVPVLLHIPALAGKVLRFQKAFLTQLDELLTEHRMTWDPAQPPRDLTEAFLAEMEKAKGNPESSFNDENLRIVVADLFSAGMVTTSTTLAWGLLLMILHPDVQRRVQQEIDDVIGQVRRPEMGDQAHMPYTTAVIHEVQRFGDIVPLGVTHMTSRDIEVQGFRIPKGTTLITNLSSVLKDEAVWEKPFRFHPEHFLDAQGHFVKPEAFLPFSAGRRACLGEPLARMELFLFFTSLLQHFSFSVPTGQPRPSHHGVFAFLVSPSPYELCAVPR
CYP2C19, sequence (P33261 whole entry): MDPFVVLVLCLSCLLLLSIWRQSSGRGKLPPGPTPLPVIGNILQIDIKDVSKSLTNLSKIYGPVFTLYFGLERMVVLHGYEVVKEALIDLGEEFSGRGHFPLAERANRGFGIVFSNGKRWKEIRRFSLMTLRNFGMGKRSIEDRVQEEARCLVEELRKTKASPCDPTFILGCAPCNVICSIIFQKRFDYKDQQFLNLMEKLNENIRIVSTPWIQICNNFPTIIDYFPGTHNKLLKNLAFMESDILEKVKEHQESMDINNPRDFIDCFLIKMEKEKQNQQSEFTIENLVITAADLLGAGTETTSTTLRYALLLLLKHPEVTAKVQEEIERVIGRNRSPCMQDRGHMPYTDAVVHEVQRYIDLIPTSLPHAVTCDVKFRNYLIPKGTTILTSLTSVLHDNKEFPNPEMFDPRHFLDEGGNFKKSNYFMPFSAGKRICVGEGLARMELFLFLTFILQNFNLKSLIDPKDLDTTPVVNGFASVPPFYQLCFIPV
Free fatty acid receptor 1, sequence (O14842 whole entry): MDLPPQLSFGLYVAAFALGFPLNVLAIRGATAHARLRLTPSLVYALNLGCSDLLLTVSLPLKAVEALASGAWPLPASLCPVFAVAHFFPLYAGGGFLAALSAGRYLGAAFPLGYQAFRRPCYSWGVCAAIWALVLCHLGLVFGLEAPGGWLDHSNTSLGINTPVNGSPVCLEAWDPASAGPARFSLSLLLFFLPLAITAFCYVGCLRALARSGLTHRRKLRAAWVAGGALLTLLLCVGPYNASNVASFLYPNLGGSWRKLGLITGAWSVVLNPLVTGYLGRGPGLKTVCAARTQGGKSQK

- solubility [9]: 199 µM (≈ 63.7 µg/mL)
- logD [10]: 1.97
- fraction unbound [11]: 0.031
- inhibition at 10 µM (CYP1A2): -7%
- inhibition at 10 µM (CYP2C19): -7%
- inhibition at 10 µM (CYP2D6): 5%
- inhibition at 10 µM (CYP3A4): 5%
- Papp [12]: 16.4 ×10⁻⁶ cm/s
- recovery [13]: 63%
- Activity [14]: Active
- Activity [15]: inactive
Compound: O=C(O)CCc1ccc(C#Cc2cc(Cl)nc(Cl)c2)cc1
- Selectivity ratio (1321-N1 [1]): > 100
- Selectivity ratio (1321-N1 [2]): > 100
- Selectivity ratio (1321-N1 [3]): > 100
- Selectivity ratio (1321-N1 [4]): > 100
- Selectivity ratio (1321-N1 [5]): > 100
- Selectivity ratio (1321-N1 [6]): > 100
- Selectivity ratio (1321-N1 [7]): > 100
- Selectivity ratio (1321-N1 [8]): > 100
- Selectivity ratio (1321-N1 [16]): > 100
- Selectivity ratio (1321-N1 [17]): > 100
- Selectivity ratio (1321-N1 [18]): > 100
- Selectivity ratio (1321-N1 [19]): > 100
- Selectivity ratio (1321-N1 [20]): > 100
- Selectivity ratio (1321-N1 [21]): > 100
- Selectivity ratio (1321-N1 [22]): > 100
- Selectivity ratio (1321-N1 [23]): > 100
- Selectivity ratio (1321-N1 [24]): > 100
- Selectivity ratio (1321-N1 [25]): > 100
- Selectivity ratio (1321-N1 [26]): > 100
- Selectivity ratio (1321-N1 [27]): > 100
- Selectivity ratio (1321-N1 [28]): > 100
- Selectivity ratio (1321-N1 [29]): > 100
- Selectivity ratio (1321-N1 [30]): > 100
- Selectivity ratio (1321-N1 [31]): > 100
- Selectivity ratio (1321-N1 [32]): > 100
- Selectivity ratio (1321-N1 [33]): > 100
- Selectivity ratio (1321-N1 [34]): > 100
- Selectivity ratio (1321-N1 [35]): > 100
- Selectivity ratio (1321-N1 [36]): > 100
- Selectivity ratio (1321-N1 [37]): > 100
